Experimental data as given in publication PMC5984530 (Proceedings of the National Academy of Sciences of the …, 2018).
Numbering of substitutions follows the chain as printed.

Tests used:
HlCHIL1 protein = molecular target: T1, HlCHIL1 protein (Humulus lupulus, UniProt A0A2U7XUH7); assay: Differential scanning fluorimetry; type: binding; conditions: for ΔTmmax: wild-type HlCHIL1, thermal shift dose-response; for binding to CHIL1 protein (in words): wild-type HlCHIL1, differential scanning fluorimetry
T1 sequence (A0A2U7XUH7 1-214): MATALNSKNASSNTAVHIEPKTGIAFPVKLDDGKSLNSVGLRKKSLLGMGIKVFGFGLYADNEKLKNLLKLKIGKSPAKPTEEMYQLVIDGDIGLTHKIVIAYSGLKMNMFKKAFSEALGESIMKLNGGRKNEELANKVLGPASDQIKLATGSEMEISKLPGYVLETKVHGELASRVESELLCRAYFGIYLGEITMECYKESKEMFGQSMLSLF
Summary of the method: (§1)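 Purified HlCHIL protein (wild-type or point mutant), 5 μM, was mixed with Protein Thermal Shift buffer and dye. Test ligand was serially diluted from 250 μM to 0.12 μM (12 points). Melting was followed on a real-time PCR instrument. Kd and ΔTmmax were fitted from the dose–response of thermal shift against ligand concentration.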

His-tagged CHIL1 = molecular target: T2, His-tagged CHIL1 (Humulus lupulus, UniProt A0A2U7XUH7); assay: Protein-metabolite interaction assay; type: binding
T2 sequence (A0A2U7XUH7 1-214): T1 sequence (A0A2U7XUH7 1-214)
Summary of the method: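 His-tagged CHIL1 was expressed in E. coli BL21 and purified by Ni-NTA. Protein (30 μg) was incubated for 8 h at 4 °C with yeast extract (about 200 μM N/NC, 5 μM DMX) in 50 mM Tris·HCl pH 7.5 with 20% methanol. Protein was captured on MagneHis Ni beads. Bead-bound and supernatant compounds were extracted with ethyl acetate and measured by LC-QQQ-MS/MS (MRM 341.0→165.0). Beads alone were the control; n = 3.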

CHIL1^A143F = molecular target: T3, CHIL1^A143F (Humulus lupulus, UniProt A0A2U7XUH7, A143F); assay: Differential scanning fluorimetry binding assay with CHIL1 A143F mutant; conditions: thermal shift dose-response
T3 sequence (A0A2U7XUH7 1-214 A143F): T1 sequence (A0A2U7XUH7 1-214) with A143F
Summary of the method: as §1

CHIL1^V139F/A143F = molecular target: T4, CHIL1^V139F/A143F (Humulus lupulus, UniProt A0A2U7XUH7, A143F/V139F); type: binding; conditions: thermal shift dose-response
T4 sequence (A0A2U7XUH7 1-214 V139F/A143F): T1 sequence (A0A2U7XUH7 1-214) with V139F, A143F

CHIL2 = molecular target: T5, CHIL2 (Humulus lupulus, UniProt A0A2U7XUE3); assay: Protein-metabolite interaction assay; type: binding; conditions: same incubation conditions, 8 h at 4 °C
T5 sequence (A0A2U7XUE3 1-209): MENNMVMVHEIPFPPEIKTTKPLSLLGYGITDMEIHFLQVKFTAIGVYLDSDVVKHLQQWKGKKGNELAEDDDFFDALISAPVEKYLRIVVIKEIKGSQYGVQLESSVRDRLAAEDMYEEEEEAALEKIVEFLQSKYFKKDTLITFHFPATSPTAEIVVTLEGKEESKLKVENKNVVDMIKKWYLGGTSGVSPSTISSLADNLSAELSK

CHIL1^V139F = molecular target: T6, CHIL1^V139F (Humulus lupulus, UniProt A0A2U7XUH7, V139F); assay: Differential scanning fluorimetry binding assay with CHIL1 V139F mutant
T6 sequence (A0A2U7XUH7 1-214 V139F): T1 sequence (A0A2U7XUH7 1-214) with V139F
Summary of the method: as §1

CHS_H1 = molecular target: T7, CHS_H1 (Humulus lupulus, UniProt Q9FEY5); assay: In vitro chalcone synthase assay, kinetic parameters, CHS_H1 alone; type: biochemical; conditions: 2 μg CHS_H1; other substrate fixed: 150 μM malonyl-CoA or 40 μM p-coumaroyl-CoA
T7 sequence (Q9FEY5 1-389): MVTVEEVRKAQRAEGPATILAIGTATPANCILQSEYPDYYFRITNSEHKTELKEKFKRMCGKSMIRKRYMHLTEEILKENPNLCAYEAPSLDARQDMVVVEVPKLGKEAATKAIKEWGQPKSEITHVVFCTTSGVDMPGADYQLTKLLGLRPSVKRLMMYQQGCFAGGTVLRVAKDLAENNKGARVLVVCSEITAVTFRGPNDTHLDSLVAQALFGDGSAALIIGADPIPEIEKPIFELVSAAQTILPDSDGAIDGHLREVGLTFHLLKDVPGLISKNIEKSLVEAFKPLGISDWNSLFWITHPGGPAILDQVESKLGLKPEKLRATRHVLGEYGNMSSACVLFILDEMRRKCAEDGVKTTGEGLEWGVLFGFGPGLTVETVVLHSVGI
Summary of the method: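 Purified recombinant CHS_H1 (2 μg) was run in standard reactions: 50 mM Tris·HCl pH 7, 0.1 mg/mL BSA, 30 °C, 60 min. One substrate was fixed (40 μM p-coumaroyl-CoA or 150 μM malonyl-CoA) while the other was varied. Products were extracted and quantified. Apparent Km came from Hanes plots; n = 3, means ± SD.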

For `CC(C)=CCc1c(O)cc(O)c(C(=O)/C=C/c2ccc(O)cc2)c1O` [DMX, demethylxanthohumol], the Kd (HlCHIL1 protein) was 25.1 µM, the ΔTmmax (HlCHIL1 protein) was 10.23 °C and the “enrichment of DMX levels by CHIL1 protein (bound vs solution)” value (His-tagged CHIL1; incubation 8 h at 4 °C with yeast extract (DMX/6PN/8PN)) was 14.2 fold. For the same compound, the “ratio of (DMX)/(total DMX) in CHIL1-bound chemical mixture” value (His-tagged CHIL1; incubation 8 h at 4 °C, n = 3) was 19.7%, the “ratio of (DMX)/(total DMX) in solution” value (His-tagged CHIL1; supernatant, incubation 8 h at 4 °C) was 1.39% and the ΔTmmax (CHIL1^A143F) was 10.87 °C. For the same compound, the ΔTmmax (CHIL1^V139F/A143F) was 5.26 °C, the “CHIL2-associated compound (in words)” value (CHIL2) was “no CHIL2-associated DMX or 8PN were detected” and the Kd (CHIL1^V139F) was 10 µM. The ΔTmmax (CHIL1^V139F; CHIL1^V139F, thermal shift dose-response) was 10.15 °C.
For `O=C1C[C@@H](c2ccc(O)cc2)Oc2cc(O)cc(O)c21` [N, naringenin], the “binding to CHIL1 protein (in words)” value (HlCHIL1 protein) was “no such binding could be detected”.
With `CC(C)(COP(=O)(O)OP(=O)(O)OC[C@H]1O[C@@H](n2cnc3c(N)ncnc32)[C@H](O)[C@@H]1OP(=O)(O)O)[C@@H](O)C(=O)NCCC(=O)NCCSC(=O)/C=C/c1ccc(O)cc1` [p-Coumaroyl-CoA] the Kcat (CHS_H1) was 0.21 ± 0.02 s^−1 × 10^−3 and the Km (CHS_H1) was 4.82 ± 0.99 µM.
In the case of `CC(C)=CCc1c(O)cc(O)c2c1O[C@H](c1ccc(O)cc1)CC2=O` [8PN, 8-prenylnaringenin], the “binding to CHIL1 protein (in words)” value (HlCHIL1 protein) is reported as “no such binding could be detected” and the “CHIL2-associated compound (in words)” value (CHIL2) is reported as “no CHIL2-associated DMX or 8PN were detected”.
With `CC(C)=CCc1c(O)cc2c(c1O)C(=O)C[C@@H](c1ccc(O)cc1)O2` [6PN, 6-prenylnaringenin] the “binding to CHIL1 protein (in words)” value (HlCHIL1 protein) was “no such binding could be detected”.
Compound `CCCCCCCCCCCC(=O)O` [lauric acid] has a ΔTmmax (HlCHIL1 protein) of 5.0 °C.
For `CC(C)(COP(=O)(O)OP(=O)(O)OC[C@H]1O[C@@H](n2cnc3c(N)ncnc32)[C@H](O)[C@@H]1OP(=O)(O)O)[C@@H](O)C(=O)NCCC(=O)NCCSC(=O)CC(=O)O` [Malonyl-CoA], the Kcat (CHS_H1) was 0.24 ± 0.03 s^−1 × 10^−3 and the Km (CHS_H1) was 10.1 ± 2.99 µM.
`COc1cc(O)c(CC=C(C)C)c(O)c1C(=O)/C=C/c1ccc(O)cc1` [XN, 3′-prenyl-6′-O-methylchalconaringenin] was tested, and the “binding to CHIL1 protein (in words)” value (HlCHIL1 protein) was “no such binding could be detected”.
`CCCCCCCCCCCCCC(=O)O` [myristic acid] was tested, and the Kd (HlCHIL1 protein) was 3.45 µM and the ΔTmmax (HlCHIL1 protein) was 3.55 °C.
